A selection: hits, their analogues and other compounds. The true share with any hit is near 4.9%.
STAT3 inh – inhibitors of IL-6 induced STAT3 signaling | 190,000 tested, 0.89% active | U3A cells, IL-6 STAT3-luciferase reporter, luminescence; host cell line lacks STAT1 | inhibition, % at 5.5 µM | AID 862;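 active = inhibition above the mean inhibition across all screened compounds plus 3 SD, cut at about 44% in these data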;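 note: 0% = DMSO only wells and 100% = 100 µM nifuroxazide control wells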
APP 5'UTR act – APP 5'UTR luciferase reporter activation; SH-SY5Y APP 5'UTR luciferase reporter, luminescence; zero percent = DMSO vehicle wells; activation, % at 2 µM; 190,000 tested, 1% active; AID 1276;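 active = activation above a set limit, based on mean plus 3 SD of controls, cut at about 140% in these data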
STAT1 inh – reduces IFN-gamma driven STAT1 reporter signal; AID 920; 200,000 tested, 0.35% active; NIH 3T3 STAT1-luciferase reporter, luminescence; inhibition, % at 5.5 µM;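 active = inhibition above a set limit, the mean inhibition across all tested compounds plus 3 SD, cut at about 34% in these data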;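 note: 0% = IFN-gamma with DMSO and 100% = IFN-gamma with 300 µM nifuroxazide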
NF-kB neuron act – raises NF-kB expression in human neuronal cells; fold change at 12.5 µM; AID 1239; NF-kB reporter expression; stronger effect = higher value; 190,000 tested, 1.6% active; in the data active = fold change above about 3.3
STAT3 act-1 – activators of IL-6 induced STAT3 signaling | U3A cells, IL-6 STAT3-luciferase reporter, luminescence; 100% = signal with IL-6 EC80 alone | activation (% of control), % at 5.6 µM | 190,000 tested, 0.91% active | AID 871;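 active = activation above the screen-wide mean of compound activation plus 3 SD, cut at about 130% in these data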;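 note: 0% = background luminescence of wells with medium and substrate only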
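Test system: STAT3-luciferase reporter U3A cells; Detection: reporter luminescence signal; Times: 1 h compound pre-exposure, 6 h IL-6 stimulation, 37 °C; Benchmarks: IL-6-only high control; Also added: IL-6 stimulus at 33 ng/mL final.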
STAT1 act-1 – increases IFN-gamma driven STAT1 reporter signal; NIH 3T3 STAT1-luciferase reporter, luminescence; 100% = IFN-gamma alone, no compound; activation (% of control), % at 5.5 µM; 200,000 tested, 2.6% active; AID 932;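 active = activation above the screen-wide mean activation plus 3 SD, cut at about 130% in these data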;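 note: raw ratio to IFN-gamma control signal so 100% means no change and 0% no light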
STAT3 act-2 – STAT3 activation, confirmation assay; AID 1267; 1,200 tested, 64% active; potentiation (% of control), % at 5.7 µM; shares compounds with STAT3 act-1; U3A STAT3-luciferase reporter, IL-6 potentiation, luminescence; U3A cells lack STAT1; 100 means same as IL-6 alone;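 active = percent activation of the STAT3 luciferase reporter above a set limit taken from the earlier primary screen, cut at about 130% in these data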;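 note: 0% = background signal of medium plus substrate and 100% = median of IL-6 with DMSO wells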
NFkB act 2 – counter-screen for STAT3 activators: NF-kappaB activation | shares compounds with STAT3 act-1 | human cells, NF-kappaB reporter activation | activation (% of control), % at 5.7 µM | 1,200 tested, 11% active; in the data active = activation above about 120%;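 note: reporter induced by TNF-alpha stimulation; 100% = median of stimulated DMSO wells and 0% = no signal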
STAT1 act-2 – STAT1 activation in STAT3 activator counter-screen. shares compounds with STAT3 act-1. NIH 3T3 STAT1-luciferase reporter, IFN-gamma, luminescence. activation (% of control), % at 5.7 µM. 1,200 tested, 13% active. AID 1318;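 active = activation above the solvent-only control well mean plus 3 SD, set per screening run, cut at about 120% in these data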;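 note: 100% = IFN-gamma with DMSO median signal so 100% means no change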
* = called active by the depositor; x = not tested or not shown.

SMILES	STAT3 inh	APP 5'UTR act	STAT1 inh	NF-kB neuron act	STAT3 act-1	STAT1 act-1	STAT3 act-2	NFkB act 2	STAT1 act-2
CCCc1nc2c(c(=O)c3ccccc3n2C)c(=O)n1-c1ccc(F)cc1	-27	5	-9	1.2	119	108	x	x	x
COC(=O)N/N=C/c1c[nH]c2ccccc12	-35	10	-6	1.3	132	106	x	x	x
CCOC(=O)c1[nH]c2ccccc2c1NC(=O)COC	-70	2	18	0.87	168*	84	165*	101	93
CC1CCCC(NC(=O)COC(=O)c2sc3ccccc3c2Cl)C1C (configuration not stated)	4	5	-4	1.6	100	104	x	x	x
O=C1C(=O)N(C2CCCC2)C(=O)N1Cc1c(F)cccc1Cl	-9	10	12	1.1	109	87	x	x	x
CCOC(=O)N1CCC(n2c(SCC(=O)NCCc3ccc(S(N)(=O)=O)cc3)nc3ccccc3c2=O)CC1	-4	-1	5	1.5	105	93	x	x	x
Cc1ccc(C(=O)N/C(=C/c2ccco2)C(=O)OCN2C(=O)c3ccccc3C2=O)cc1	-2	-5	1	1.2	100	100	x	x	x
COc1ccc(OC)c(Nc2nc(-c3cccs3)cs2)c1	-53	1	-11	1.1	147*	110	121	112	103
Cn1nc(-c2ccc(Cl)cc2)c2cc(C(=O)NCCN3CCOCC3)sc21	-43	x	12	0.73	145*	89	152*	105	99
Cc1ccc(OCCCn2c(=O)sc3ccccc32)cc1	22	-4	-4	1.6	84	104	x	x	x
CCC1(c2ccc(F)cc2)NC(=O)N(CC(=O)Nc2ccc(S(N)(=O)=O)cc2)C1=O (configuration not stated)	-3	1	-7	1.3	104	104	x	x	x
O=C(C(=O)N1CCCC1CO)N1CCCC1CO (configuration not stated)	2	-12	-8	0.9	102	105	x	x	x
O=C(NCc1ccco1)c1sc2cc(F)ccc2c1Cl	24	22	-7	1.7	82	111	x	x	x
CCOC(=O)C1CCN(c2nc(-c3ccc(Br)cc3)nc3ccccc23)CC1	-40	16	5	1.2	142*	95	137*	98	89
CC(C)C1N=C(c2ccc3c(c2)OCO3)CC(c2ccccc2O)N1 (configuration not stated)	-37	104	12	2.5	138*	89	126	108	90
CN(C)c1ccc2c(c1)OC(N)=C(C#N)C2c1cccc(F)c1 (configuration not stated)	-50	-95	-11	5*	146*	112	100	153*	112
COC(=O)c1sccc1NC(=O)c1ccc(Cl)s1	-48	12	1	1.1	143*	98	176*	121*	108
Cc1[nH]c2ccccc2c1Cc1nnc(SCC(N)=O)o1	-66	-5	11	1	153*	87	103	100	96
Cn1nc(-c2ccc(Cl)cc2)c2cc(C(=O)NC3CC3)sc21	-86	3	-1	0.93	174*	101	185*	123*	135*
CN(C)S(=O)(=O)c1cccc(C(=O)N2CCc3ccccc32)c1	-53	7	4	1.3	148*	97	126	108	108
O=C(N/N=C/c1ccc(OCC(=O)N2CCCCC2)cc1)c1ccccc1O	-39	3	10	1.2	141*	91	146*	104	114
Cc1ccc(-n2nc(C)cc2NC(=O)c2ccc(C)s2)cc1	-37	-13	0	1	136*	100	114	102	97
CCn1c(=O)c(C(=O)CN2CCN(S(=O)(=O)c3cc(C)ccc3C)CC2)c(N)n(Cc2ccccc2)c1=O	6	1	8	0.81	98	93	x	x	x
CC1CCN(S(=O)(=O)c2ccc3c(c2)C(=NO)c2cc(S(=O)(=O)N4CCC(C)CC4)ccc2-3)CC1	-42	-4	10	1.1	136*	91	132	131*	56
Cn1c(CNc2nc3ccccc3n2C)nc2ccccc21	4	30	-13	1.8	100	114	x	x	x
SMILES	STAT3 inh	APP 5'UTR act	STAT1 inh	NF-kB neuron act	STAT3 act-1	STAT1 act-1	STAT3 act-2	NFkB act 2	STAT1 act-2
CC(C)c1ccc(/C=C/C(=O)N2CCCCCC2)cc1	19	16	-1	1.9	86	101	x	x	x
COC1=C(Nc2ccc(C)cc2)C(=O)c2ccccc2C1=O	-18	30	-12	0.96	112	111	x	x	x
CSc1ncc(CN2CCc3c([nH]c4ccccc34)C2c2cccc(O)c2)cn1 (configuration not stated)	-53	26	-8	1.5	154*	106	147*	103	99
OCCn1c(-c2ccc(F)cc2)csc1=Nc1ccccc1	4	16	-8	1.5	96	108	x	x	x
CCOC(=O)c1ccc(NC(=S)NCCCN2CCOCC2)cc1	-4	11	4	1.1	105	94	x	x	x
COc1ccc(NC(=O)N2CCn3c2nc2ccccc23)cc1	-59	3	-3	0.79	151*	103	137*	105	98
Cc1cccc(-n2ncc3c(NCCN4CCOCC4)ncnc32)c1	-2	23	-8	0.84	108	107	x	x	x
CN1N=C(C(=O)N2CCc3c([nH]c4ccccc34)C2c2ccccc2Cl)CCC1=O (configuration not stated)	-59	52	-15	2	156*	112	178*	121*	123*
Nc1cccc(C2=Nc3cccc4cccc(c34)N2)c1	-63	-4	1	1.1	147*	99	157*	103	105
CCS(=O)(=O)Nc1ccc(C2=NN(C(=S)Nc3ccccc3)C(c3ccco3)C2)cc1 (configuration not stated)	0	9	-20	1.6	103	118	x	x	x
CN1CCC2(CC1)N=C(c1ccc(F)cc1)C(=S)N2C(=O)c1ccc(C(C)(C)C)cc1	-10	-15	-4	0.84	104	103	x	x	x
O=C(c1cc[n+]([O-])cc1)N1CCc2c([nH]c3ccccc23)C1c1ccccc1Cl (configuration not stated)	-83	0	10	0.96	176*	89	155*	100	91

Assay outcomes (PubChem)
